Key:
PDE8A1 (480–820) = PDE8A1 (480–820) (Homo sapiens, UniProt O60658); experiment: PDE8A inhibition, 3H-cAMP radiometric enzyme assay; type: biochemical
Outline: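 Recombinant PDE8A1 (480–820) was expressed in E. coli BL21 (DE3), denatured in guanidine, refolded, and purified on Ni-NTA, hydroxyapatite, Q-Sepharose and gel filtration. ³H-cAMP (~20,000 cpm/assay) was reacted in Tris-HCl 20 mmol/L pH 7.5, MnCl₂ 10 mmol/L and DTT 1 mmol/L at 25 °C for 15 min. Reactions were stopped with ZnSO₄ then Ba(OH)₂, and supernatant ³H-cAMP was scintillation-counted. IC50 came from nonlinear regression over ≥8 concentrations, with each test run ≥3 times.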

[1] = Metabolic stability in rat liver microsomes; type: in vitro ADME

PDE8A1 (480–820), sequence (O60658 480-820): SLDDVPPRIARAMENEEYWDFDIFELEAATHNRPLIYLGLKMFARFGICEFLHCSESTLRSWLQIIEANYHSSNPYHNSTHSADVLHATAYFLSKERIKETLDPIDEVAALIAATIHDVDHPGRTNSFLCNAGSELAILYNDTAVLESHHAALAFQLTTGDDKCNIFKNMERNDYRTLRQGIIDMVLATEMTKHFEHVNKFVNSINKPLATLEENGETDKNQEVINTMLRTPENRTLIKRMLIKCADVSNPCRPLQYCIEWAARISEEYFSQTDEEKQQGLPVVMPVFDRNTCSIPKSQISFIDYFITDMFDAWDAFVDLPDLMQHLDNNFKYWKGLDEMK

| SMILES | IC50 (PDE8A1 (480–820)) | half-life [1] |
| --- | --- | --- |
| Nc1nc(Cl)nc2c1ncn2Cc1cc(O)cc(OCC(F)F)c1 [Compound 12] | 193 ± 17 nM |  |
| CCOc1cc(Cn2cnc3c(N)nc(Cl)nc32)cc(OCC(F)F)c1 [Compound 14] | 593 ± 69 nM |  |
| Nc1nc(Cl)nc2c1ncn2Cc1cc(OCc2ccccc2)cc(OCC(F)F)c1 [Compound 21] | 597 ± 61 nM |  |
| COCCOc1cc(Cn2cnc3c(N)nc(Cl)nc32)cc(OCC(F)F)c1 [Compound 20] | 52 ± 5 nM |  |
| CC(C)Oc1cc(Cn2cnc3c(N)nc(Cl)nc32)cc(OCC(F)F)c1 [Compound 17] | 5 ± 0.3 nM | 16 min |
| Nc1nc(Cl)nc2c1ncn2Cc1cc(OCC(F)F)cc(-c2cccnc2)c1 [Compound 23] | 4.8 ± 0.3 nM | 39 min |

The remaining compounds from weak to strong by IC50 (PDE8A1 (480–820)), led by results:

| IC50 (PDE8A1 (480–820)) | half-life [1] | SMILES |
| --- | --- | --- |
| 591 ± 11 nM |  | COc1cc(Cn2cnc3c(N)nc(Cl)nc32)cc(OCC(F)F)c1 [Compound 13] |
| 51 ± 3 nM |  | Nc1nc(Cl)nc2c1ncn2Cc1cc(F)cc(OCC(F)F)c1 [Compound 11] |
| 40 ± 1 nM |  | Nc1nc(Cl)nc2c1ncn2Cc1cc(OCC(F)F)cc(OCC2CC2)c1 [Compound 19] |
| 20 ± 2 nM |  | Nc1nc(Cl)nc2c1ncn2Cc1cc(OCC(F)F)cc(OC2CCC2)c1 [Compound 18] |
| 13 ± 2 nM |  | Nc1nc(Cl)nc2c1ncn2Cc1cc(OCC(F)F)cc(-c2ccco2)c1 [Compound 25] |
| 4.6 ± 0.6 nM | 6 min | CC(C)c1cc(Cn2cnc3c(N)nc(Cl)nc32)cc(OCC(F)F)c1 [Compound 16] |
| 3.1 ± 0.2 nM | 8 min | Nc1nc(Cl)nc2c1ncn2Cc1cc(OCC(F)F)cc(-c2ccncc2)c1 [Compound 22] |

From PMC9293670 (Acta Pharmaceutica Sinica. B, 2022)
